ChEMBL document CHEMBL1137710, “Synthesis and in vitro antitumor activity of new quinoxaline derivatives” (2009)

Legend:
Format in all cases: functional
UO-31 = experiment: Growth inhibition of human UO31 cells after 48 hrs by sulforhodamine B assay; details: UO-31, 48 h
In short: (§1)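 Run in the NCI 60-human-tumour-cell-line panel, tested over a 5-log dose range. Dose–response curves gave three values per cell line, each as a log10 molar concentration: GI50 (50% inhibition of net cell growth), TGI (total inhibition of net growth) and LC50 (50% net cell death). The mean graph midpoint is the arithmetic mean over all lines, with insensitive lines entered at the highest concentration tested.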

ACHN = experiment: Growth inhibition of human ACHN cells after 48 hrs by sulforhodamine B assay
HOP-92 = experiment: Growth inhibition of human HOP92 cells after 48 hrs by sulforhodamine B assay; details: HOP-92, 48 h
In short: (§2)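 NCI 60-human-tumor-cell-line panel, with compounds tested over a 5-log dose range. Values are taken from dose-response curves as log10 molar concentrations: GI50 is 50% net growth inhibition, TGI is total growth inhibition, and LC50 is 50% net cell death.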

MCF7 = experiment: Growth inhibition of human MCF7 cells after 48 hrs by sulforhodamine B assay; details: MCF7, 48 h; in short: as §2
HL-60(TB) = experiment: Growth inhibition of human HL-60(TB) cells after 48 hrs by sulforhodamine B assay; details: HL-60, 48 h
In short: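 Tested only on compounds active in a three-line prescreen, in the NCI 60-human-tumour-cell-line panel over a 5-log dose range. Values come from dose–response curves as log10 molar GI50, the concentration inhibiting 50% net cell growth. Log10 TGI (total growth inhibition) and log10 LC50 (50% net cell death) were derived too. Mean graph midpoints include insensitive lines at the highest concentration tested.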

SK-OV-3 = experiment: Growth inhibition of human SKOV3 cells after 48 hrs by sulforhodamine B assay; details: SK-OV-3, 48 h; in short: as §2
SF-539 = experiment: Growth inhibition of human SF539 cells after 48 hrs by sulforhodamine B assay; details: SF-539, 48 h; in short: as §2
SF-268 = experiment: Anticancer activity against human SF268 cells assessed as cell growth at 100 uM after 48 hrs by sulforhodamine B assay; details: SF-268, 48 h, read-out: Activity
BT-549 = experiment: Growth inhibition of human BT549 cells after 48 hrs by sulforhodamine B assay; details: BT-549, 48 h; in short: as §2
HCT-15 = experiment: Growth inhibition of human HCT15 cells after 48 hrs by sulforhodamine B assay; details: HCT-15, 48 h; in short: as §2
NCI-H460 = experiment: Growth inhibition of human NCI-H460 cells after 48 hrs by sulforhodamine B assay; details: NCI-H460, 48 h; in short: as §2
SNB-75 = experiment: Growth inhibition of human SNB75 cells after 48 hrs by sulforhodamine B assay; details: SNB-75, 48 h; in short: as §1
UACC-257 = experiment: Growth inhibition of human UACC257 cells after 48 hrs by sulforhodamine B assay; details: UACC-257, 48 h; in short: as §1
NCI-H226 = experiment: Growth inhibition of human NCI-H226 cells after 48 hrs by sulforhodamine B assay; details: NCI-H226, 48 h; in short: as §2
HT-29 = experiment: Growth inhibition of human HT-29 cells after 48 hrs by sulforhodamine B assay; details: HT-29, 48 h; in short: as §2
NCI-H23 = experiment: Growth inhibition of human NCI-H23 cells after 48 hrs by sulforhodamine B assay; details: NCI-H23, 48 h; in short: as §2
HOP-62 = experiment: Growth inhibition of human HOP62 cells after 48 hrs by sulforhodamine B assay; details: HOP-62, 48 h; in short: as §2
SR = experiment: Growth inhibition of human SR cells after 48 hrs by sulforhodamine B assay; in short: as §1
A498 = experiment: Growth inhibition of human A498 cells after 48 hrs by sulforhodamine B assay; details: A498, 48 h; in short: as §2
SNB-19 = experiment: Growth inhibition of human SNB19 cells after 48 hrs by sulforhodamine B assay; details: SNB-19, 48 h; in short: as §1
UACC-62 = experiment: Growth inhibition of human UACC62 cells after 48 hrs by sulforhodamine B assay; details: UACC-62, 48 h; in short: as §1
EKVX = experiment: Growth inhibition of human EKVX cells after 48 hrs by sulforhodamine B assay; in short: as §2
[1] = Growth inhibition of human […] cells after 48 hrs by sulforhodamine B assay; in short: as §2
KM12 = experiment: Growth inhibition of human KM12 cells after 48 hrs by sulforhodamine B assay; details: KM12, 48 h; in short: as §2
OVCAR-3 = experiment: Growth inhibition of human OVCAR-3 cells after 48 hrs by sulforhodamine B assay; details: OVCAR-3, 48 h; in short: as §2
SK-MEL-2 = experiment: Growth inhibition of human SK-MEL-2 cells after 48 hrs by sulforhodamine B assay; details: SK-MEL-2, 48 h; in short: as §2
[2] = read-out: pLC50 (the source's name) (converted)

Nc1cc(N)c2nc(-c3ccccc3)c(NCc3ccc(F)cc3)nc2c1
GI50 (UO-31): 3.8 µM | CC50 (UO-31; [2]): > 100 µM | TGI (UO-31; read-out: pTGI (converted)): > 100 µM | GI50 (ACHN): 1.7 µM | CC50 (ACHN; [2]): 5.62 µM | TGI (ACHN; read-out: pTGI (converted)): 3.09 µM | GI50 (HOP-92): 3.31 µM | LC50 (50% net cell death) (HOP-92): > 100 µM | TGI (HOP-92; read-out: pTGI (converted)): 6.92 µM | GI50 (MCF7): 3.02 µM | CC50 (MCF7; [2]): > 100 µM | TGI (MCF7; read-out: pTGI (converted)): > 100 µM | GI50 (HL-60(TB)): 3.89 µM | LC50 (HL-60(TB)): > 100 µM | TGI (HL-60(TB); read-out: pTGI (converted)): > 100 µM | GI50 (SK-OV-3): 12.9 µM | CC50 (SK-OV-3; [2]): 53.7 µM | TGI (SK-OV-3; read-out: pTGI (converted)): 26.3 µM | GI50 (SF-539): 1.82 µM | LC50 (SF-539): 6.92 µM | TGI (SF-539; read-out: pTGI (converted)): 3.55 µM | growth at 100 µM (SF-268): 1% | GI50 (BT-549): 1.7 µM | CC50 (BT-549; [2]): 6.31 µM | TGI (BT-549; read-out: pTGI (converted)): 3.24 µM | GI50 (HCT-15): 3.31 µM | LC50 (HCT-15): > 100 µM | TGI (HCT-15; read-out: pTGI (converted)): 19.1 µM | GI50 (NCI-H460): 4.07 µM | LC50 (50% net cell kill) (NCI-H460): > 100 µM | TGI (NCI-H460; read-out: pTGI (converted)): 25.7 µM | GI50 (SNB-75): 2.14 µM | LC50 (SNB-75): > 100 µM | TGI (SNB-75; read-out: pTGI (converted)): 5.01 µM | GI50 (UACC-257): 2.04 µM | CC50 (UACC-257; [2]): 8.91 µM | TGI (UACC-257; read-out: pTGI (converted)): 4.27 µM | GI50 (NCI-H226): 22.4 µM | LC50 (NCI-H226): > 100 µM | TGI (NCI-H226; read-out: pTGI (converted)): 47.9 µM | GI50 (HT-29): 3.16 µM | LC50 (HT-29): > 100 µM | TGI (HT-29; read-out: pTGI (converted)): 12.6 µM | GI50 (NCI-H23): 2.4 µM | LC50 (50% net cell kill concentration) (NCI-H23): 8.91 µM | TGI (NCI-H23; read-out: pTGI (converted)): 4.57 µM | GI50 (HOP-62): 38.9 µM | LC50 (HOP-62): > 100 µM | TGI (HOP-62; read-out: pTGI (converted)): > 100 µM | GI50 (SR): 4.07 µM | LC50 (concentration giving 50% net cell death) (SR): > 100 µM | TGI (SR; read-out: pTGI (converted)): > 100 µM | GI50 (A498): 17 µM | CC50 (A498; [2]): 57.5 µM | TGI (A498; read-out: pTGI (converted)): 30.9 µM | GI50 (SNB-19): 6.61 µM | LC50 (SNB-19): 52.5 µM | TGI (SNB-19; read-out: pTGI (converted)): 20 µM | GI50 (UACC-62): 15.5 µM | CC50 (UACC-62; [2]): 56.2 µM | TGI (UACC-62; read-out: pTGI (converted)): 29.5 µM | GI50 (EKVX): 1.91 µM | LC50 (50% net cell kill) (EKVX): 8.71 µM | TGI (EKVX; read-out: pTGI (converted)): 4.07 µM | GI50 [1]: 2.51 µM | LC50 [1]: > 100 µM | TGI ([1]; read-out: pTGI (converted)): 6.31 µM | GI50 (KM12): 2.82 µM | LC50 (50% net cell kill) (KM12): > 100 µM | TGI (KM12; read-out: pTGI (converted)): 7.41 µM | GI50 (OVCAR-3): 2.4 µM | CC50 (OVCAR-3; [2]): > 100 µM | TGI (OVCAR-3; read-out: pTGI (converted)): 6.46 µM | GI50 (SK-MEL-2): 5.25 µM | CC50 (SK-MEL-2; [2]): > 100 µM | TGI (SK-MEL-2; read-out: pTGI (converted)): > 100 µM
